This experiment addresses recombinant human VEGFR-2 (Homo sapiens, UniProt P35968). Kind of experiment: SPR binding affinity to immobilized VEGFR-2. The method, boiled down:
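Recombinant human receptor protein amine-coupled to a CM5 chip. Test peptides diluted in HBS-EP buffer and flowed over the surface at 0.0156, 0.03125, 0.0625, 0.125 and 0.25 μM, with resonance unit changes recorded. Response curves were fitted to a 1:1 Langmuir binding model to give the equilibrium dissociation constant KD.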
For orientation: Surface plasmon resonance follows binding to a sensor surface in real time, without labels.

Ends that are not written are not given here.

By Kd is commonly meant the constant that tells how readily two partners part at equilibrium.

Chain of recombinant human VEGFR-2 (P35968 20-1356): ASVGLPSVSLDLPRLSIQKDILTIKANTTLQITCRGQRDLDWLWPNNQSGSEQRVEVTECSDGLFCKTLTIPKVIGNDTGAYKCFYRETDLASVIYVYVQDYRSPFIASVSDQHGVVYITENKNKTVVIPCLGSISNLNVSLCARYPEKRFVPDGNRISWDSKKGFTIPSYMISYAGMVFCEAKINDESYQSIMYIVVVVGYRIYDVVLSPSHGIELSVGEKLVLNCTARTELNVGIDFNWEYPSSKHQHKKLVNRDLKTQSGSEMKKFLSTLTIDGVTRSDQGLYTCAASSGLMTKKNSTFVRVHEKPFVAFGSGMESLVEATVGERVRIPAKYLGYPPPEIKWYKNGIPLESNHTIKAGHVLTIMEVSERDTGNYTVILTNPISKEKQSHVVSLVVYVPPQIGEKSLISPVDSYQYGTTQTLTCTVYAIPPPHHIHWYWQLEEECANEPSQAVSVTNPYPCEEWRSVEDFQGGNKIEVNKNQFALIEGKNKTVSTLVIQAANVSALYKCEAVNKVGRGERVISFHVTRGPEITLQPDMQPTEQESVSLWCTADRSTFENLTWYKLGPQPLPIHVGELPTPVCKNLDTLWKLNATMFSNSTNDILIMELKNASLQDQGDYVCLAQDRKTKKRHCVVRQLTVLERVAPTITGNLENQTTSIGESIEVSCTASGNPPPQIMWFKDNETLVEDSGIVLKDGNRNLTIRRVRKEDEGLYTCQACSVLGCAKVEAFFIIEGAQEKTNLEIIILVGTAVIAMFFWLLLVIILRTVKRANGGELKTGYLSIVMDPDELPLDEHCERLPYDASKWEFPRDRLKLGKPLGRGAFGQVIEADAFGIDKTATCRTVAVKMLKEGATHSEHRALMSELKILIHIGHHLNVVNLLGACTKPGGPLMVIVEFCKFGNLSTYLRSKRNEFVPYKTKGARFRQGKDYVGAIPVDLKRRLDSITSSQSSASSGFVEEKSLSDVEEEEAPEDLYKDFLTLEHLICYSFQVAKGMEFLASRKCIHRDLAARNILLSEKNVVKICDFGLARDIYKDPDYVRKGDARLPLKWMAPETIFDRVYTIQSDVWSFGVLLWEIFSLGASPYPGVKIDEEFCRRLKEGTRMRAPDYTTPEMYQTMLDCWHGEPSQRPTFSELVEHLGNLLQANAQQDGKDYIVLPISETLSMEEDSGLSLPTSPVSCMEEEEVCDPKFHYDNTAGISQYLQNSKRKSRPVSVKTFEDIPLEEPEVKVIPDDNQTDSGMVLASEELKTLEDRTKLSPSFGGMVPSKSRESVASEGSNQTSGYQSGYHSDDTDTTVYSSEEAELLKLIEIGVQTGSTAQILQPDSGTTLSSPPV

Take `CC(C)C[C@H](NC(=O)[C@H](Cc1c[nH]c2ccccc12)NC(=O)[C@@H](NC(=O)[C@H](C)NC(=O)[C@H](CS)NC(=O)[C@H](CCCNC(=N)N)NC(=O)[C@H](CCCNC(=N)N)NC(=O)[C@H](CCCNC(=N)N)NC(=O)[C@H](CCC(N)=O)NC(=O)[C@H](CCCNC(=N)N)NC(=O)[C@H](CCCNC(=N)N)NC(=O)[C@H](CCCCN)NC(=O)[C@H](CCCCN)NC(=O)[C@@H](N)CCCNC(=N)N)[C@@H](C)O)C(=O)N1CCC[C@H]1C(=O)N1CCC[C@H]1C(=O)N[C@@H](CCCNC(=N)N)C(=O)O` [TAT-AT7]: the Kd was found to be 22.8 nM. On to ATWLPPRC [AT7], for which the Kd was determined as 283 nM.

The record behind these values is publication PMC7669533 (International Journal of Nanomedicine, 2020).
